Source: ChEMBL document CHEMBL1146809, “(+)-3-[2-(Benzo[b]thiophen-2-yl)-2-oxoethyl]-1-azabicyclo[2.2.2]octane as potent agonists for the alpha7 nicotinic acetylcholine receptor” (Bioorg Med Chem Lett, 2004)
pIC50: −log10 of the molar value.

Columns and labels:
[1] = molecular target: T1, Neuronal acetylcholine receptor subunit alpha-7 (Rattus norvegicus, UniProt Q05941); test: Alpha 7 nicotinic acetylcholine receptor binding activity in PC12 cells; type: cell-based, PC-12
[2] = molecular target: T1, Neuronal acetylcholine receptor subunit alpha-7; test: Binding affinities for the alpha 7 nicotinic acetylcholine receptor was determined in PC12 cells; type: cell-based, PC-12
[3] = Cmax wa determined in rat plasma at 30 mg/kg after po administration; type: ADME, organism-based; set-up: dose 30 mg/kg, route oral
Outline: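 Rats were dosed orally at 30 mg/kg. The read-out was the peak plasma concentration (Cmax), reported in ng/mL.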

T1 sequence (Q05941 whole entry): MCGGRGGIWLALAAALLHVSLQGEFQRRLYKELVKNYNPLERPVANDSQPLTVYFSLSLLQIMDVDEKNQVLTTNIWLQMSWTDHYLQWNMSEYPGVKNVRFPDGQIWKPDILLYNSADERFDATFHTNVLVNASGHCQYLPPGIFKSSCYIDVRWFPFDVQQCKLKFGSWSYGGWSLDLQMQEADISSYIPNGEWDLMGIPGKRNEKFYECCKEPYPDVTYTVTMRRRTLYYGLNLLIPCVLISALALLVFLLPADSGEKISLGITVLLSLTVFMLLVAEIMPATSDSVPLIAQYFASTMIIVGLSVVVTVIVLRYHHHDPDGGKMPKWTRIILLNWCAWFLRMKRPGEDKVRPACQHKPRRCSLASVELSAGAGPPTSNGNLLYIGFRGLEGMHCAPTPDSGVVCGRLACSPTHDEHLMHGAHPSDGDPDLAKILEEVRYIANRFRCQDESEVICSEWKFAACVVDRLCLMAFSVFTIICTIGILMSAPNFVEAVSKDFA

SMILES: c1ccc2sc(CO[C@H]3CN4CCC3CC4)cc2c1
- pIC50 [1]: 6.29

SMILES: c1ccc2sc(CC3CN4CCC3CC4)cc2c1 (configuration not stated)
- pIC50 [1]: 6.96

SMILES: O=C(c1cc2ccccc2s1)C1CN2CCC1CC2 (configuration not stated)
- pIC50 [1]: 6.02

SMILES: c1ccc2sc(CCCC3CN4CCC3CC4)cc2c1 (configuration not stated)
- pIC50 [1]: 6.43

SMILES: c1ccc2sc(CO[C@@H]3CN4CCC3CC4)cc2c1
- pIC50 [1]: 7.59

SMILES: c1ccc2cc(COC3CN4CCC3CC4)ccc2c1 (configuration not stated)
- pIC50 [2]: 6.82

SMILES: c1ccc2c(COC3CN4CCC3CC4)cccc2c1 (configuration not stated)
- pIC50 [2]: 6.14

SMILES: COc1ccc(Cc2cccnc2-c2cccnc2)c(OC)c1
- pIC50 [1]: 6.12

SMILES: c1ccc2sc(COC3CN4CCC3CC4)cc2c1 (configuration not stated)
- pIC50 [1]: 7.23

SMILES: c1ccc2sc(CCC3CN4CCC3CC4)cc2c1 (single isomer, unassigned; (+))
- pIC50 [1]: 7.19

SMILES: O=C(CC1CN2CCC1CC2)c1cc2ccccc2s1 (single isomer, unassigned; (+))
- pIC50 [1]: 6.89

SMILES: O=C(CC1CN2CCC1CC2)c1cc2ccccc2s1 (single isomer, unassigned; (-))
- pIC50 [1]: 6.77

SMILES: O=C(CC1CN2CCC1CC2)c1cc2ccccc2s1 (stereo in doubt; 15b)
- Cmax [3]: 270 ng/mL
- pIC50 [1]: 6.82

SMILES: c1ccc2sc(CCC3CN4CCC3CC4)cc2c1 (stereo in doubt; 16b)
- Cmax [3]: 450 ng/mL
- pIC50 [1]: 7.64

SMILES: c1ccc2sc(CCC3CN4CCC3CC4)cc2c1 (stereo in doubt; (-)-16b)
- pIC50 [1]: 6.66
